How the values were obtained:
[1] = test system: Simian immunodeficiency virus; assay: Antiviral activity against SIV-induced syncytium in human CEM174 cells assessed as inhibition of virus-induced cytopathogenicity after 5 days; format: functional, organism-based; conditions: CEM174, 120 h
Procedure, shortened: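 CEM174 cells at 1 × 10⁵ cells/mL, infected with 100 TCID₅₀ SIV per well, with serial compound dilutions; 5 days at 37 °C, 5% CO₂, humidified. Syncytium (giant cell) formation scored by microscope. EC₅₀ is the concentration giving 50% protection against SIV cytopathogenicity. Indinavir at 1 × 10⁻⁶ mol/L served as positive control.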

[2] = Therapeutic index, TC50 for human CEM174 cells to EC50 for SIV-induced syncytium; format: cell-based; conditions: read-out: TI
Procedure, shortened: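 Index calculated as TC₅₀ (MTT, uninfected CEM174, 5 days) divided by EC₅₀ (inhibition of SIV syncytium formation in CEM174 cells infected with 100 TCID₅₀ per well, 5 days, microscopic scoring).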

[3] = target: Structural capsid protein (Human immunodeficiency virus 1) (UniProt Q76129); assay: Binding affinity to HIV1 capsid protein assessed as decrease in assembly rate by turbidity-based ultraviolet spectrophotometry (RVb= 59.2+/-0.3 milliOD/min)
Sequence of Structural capsid protein (Human immunodeficiency virus 1) (Q76129 as listed by the source): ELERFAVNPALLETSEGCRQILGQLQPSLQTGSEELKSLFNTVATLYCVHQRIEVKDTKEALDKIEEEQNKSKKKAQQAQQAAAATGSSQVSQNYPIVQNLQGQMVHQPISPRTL

[4] = Cytotoxicity against uninfected human CEM174 cells after 5 days by MTT assay; format: cell-based; conditions: read-out: TC50
Procedure, shortened: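 Uninfected CEM174 cells under the antiviral assay conditions (5 days, 37 °C, 5% CO₂, humidified) with compound dilutions. Proliferation read by MTT reduction. TC₅₀ is the concentration inhibiting proliferation by 50%.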

[5] = target: Structural capsid protein (Human immunodeficiency virus 1) (UniProt Q76129); assay: Binding affinity to HIV1 capsid protein assessed as assembly rate at 10 uM by turbidity-based ultraviolet spectrophotometry
[6] = target: Structural capsid protein (Human immunodeficiency virus 1) (UniProt Q76129); assay: Binding affinity to HIV1 capsid protein assessed as assembly rate at 20 uM by turbidity-based ultraviolet spectrophotometry
[7] = target: Structural capsid protein (Human immunodeficiency virus 1) (UniProt Q76129); assay: Binding affinity to HIV1 capsid protein assessed as assembly rate at 40 uM by turbidity-based ultraviolet spectrophotometry

| SMILES | EC50 [1] [µM] | selectivity ratio [2] | Activity (milli optical density/minute) [3] | CC50 at 120 h [4] [µM] | Activity (milli optical density/minute) [5] | Activity (milli optical density/minute) [6] | Activity (milli optical density/minute) [7] |
| --- | --- | --- | --- | --- | --- | --- | --- |
| Cc1ccc(S(=O)(=O)N[C@@H](Cc2ccccc2)C(=O)N/N=C/c2ccccc2)cc1 | 0.4 | 125 | 18.9 | 50 | – | – | – |
| Cc1ccc(S(=O)(=O)N[C@@H](Cc2ccccc2)C(=O)NN=C(c2ccccc2)c2ccccc2)cc1 | 0.27 | > 365 | – | > 100 | – | – | – |
| COc1cc(/C=N/NC(=O)[C@H](Cc2ccccc2)NS(=O)(=O)c2ccc(C)cc2)ccc1O | 0.21 | > 476 | 10.6 | > 100 | 14 | 10.9 | 7.7 |
| O=C(CNS(=O)(=O)c1ccc(Br)cc1)N/N=C/c1ccccc1 | 0.33 | 284 | 22.5 | 92.8 | – | – | – |
| Cc1ccc(S(=O)(=O)N[C@@H](Cc2ccccc2)C(=O)N/N=C/c2ccc(Br)cc2)cc1 | 5.49 | 15 | – | 82.5 | – | – | – |
| O=C(N/N=C/c1ccccc1)[C@H](CO)NS(=O)(=O)c1ccc(Br)cc1 | 36 | 2.2 | – | 80.2 | – | – | – |
| Cc1ccc(/C=N/NC(=O)[C@H](Cc2ccccc2)NS(=O)(=O)c2ccc(C)cc2)cc1 | 9.93 | > 10.1 | 46 | > 100 | – | – | – |
| O=C(N/N=C/c1ccccc1)c1ccc([N+](=O)[O-])cc1 | 5.59 | 5.3 | – | 29.6 | – | – | – |
| Cc1ccc(NC(=O)NCCSCc2ccc(CN(C)C)o2)cc1Cl | – | – | 33.4 | – | – | – | – |
| CC(=O)Nc1ccc(S(=O)(=O)N/N=C/c2ccccc2)cc1 | 0.65 | 61.5 | – | 40 | – | – | – |
| CC(=O)Nc1ccc(S(=O)(=O)NCC(=O)N/N=C/c2ccccc2)cc1 | 15.1 | > 6.6 | – | > 100 | – | – | – |
| Cc1ccc(S(=O)(=O)N[C@@H](CO)C(=O)N/N=C/c2ccccc2)cc1 | 1.63 | 3.2 | 24.4 | 5.19 | – | – | – |
| C/C(=N\NC(=O)[C@H](Cc1ccccc1)NS(=O)(=O)c1ccc(C)cc1)c1cccc2ccccc12 | 0.4 | 123 | – | 49.1 | – | – | – |
| O=C(N[C@@H](Cc1ccccc1)C(=O)N/N=C/c1ccccc1)c1ccc([N+](=O)[O-])cc1 | 3 | 6.2 | – | 18.7 | – | – | – |
| C/C(=N\NC(=O)[C@H](Cc1ccccc1)NS(=O)(=O)c1ccc(C)cc1)c1ccccc1 | 0.3 | 70.7 | – | 21.2 | – | – | – |
| Cc1ccc(S(=O)(=O)N[C@@H](Cc2ccccc2)C(=O)N/N=C/c2ccc([N+](=O)[O-])cc2)cc1 | 6.64 | 1.5 | 31.9 | 9.8 | – | – | – |
| Cc1ccc(S(=O)(=O)N[C@@H](Cc2ccccc2)C(=O)NN=C2CCCCC2)cc1 | 0.89 | 87.6 | – | 78.3 | – | – | – |
| CC(=O)Nc1ccc(S(=O)(=O)N[C@@H](CO)C(=O)N/N=C/c2ccccc2)cc1 | 1.32 | > 75.8 | – | > 100 | – | – | – |

| SMILES | EC50 [1] [µM] | selectivity ratio [2] | Activity (milli optical density/minute) [3] | CC50 at 120 h [4] [µM] | Activity (milli optical density/minute) [5] | Activity (milli optical density/minute) [6] | Activity (milli optical density/minute) [7] |
| --- | --- | --- | --- | --- | --- | --- | --- |
| Cc1ccc(S(=O)(=O)N[C@@H](Cc2ccccc2)C(=O)N/N=C/c2ccc(Cl)cc2)cc1 | 2.8 | 3.4 | – | 9.4 | – | – | – |
| CC(=O)Nc1ccc(S(=O)(=O)N[C@@H](Cc2ccccc2)C(=O)N/N=C/c2ccccc2)cc1 | 0.47 | > 213 | 20.8 | > 100 | – | – | – |
| Cc1ccc(S(=O)(=O)N[C@@H](Cc2ccccc2)C(=O)N/N=C/c2ccccc2F)cc1 | 4.45 | > 22.5 | – | > 100 | – | – | – |
| O=S(=O)(N/N=C/c1ccccc1)c1ccc(Br)cc1 | 0.95 | > 105 | – | > 100 | – | – | – |
| O=S(=O)(c1ccc(Br)cc1)N1CCC(c2ccccc2)=N1 | 0.1 | 382 | 17.3 | 38.2 | – | – | – |
| COc1ccc(C(=O)N[C@@H](Cc2ccccc2)C(=O)N/N=C/c2ccccc2)cc1 | 0.2 | > 500 | 22.6 | > 100 | – | – | – |
| Cc1ccc(S(=O)(=O)N[C@@H](Cc2ccccc2)C(=O)N/N=C/c2ccco2)cc1 | 2.46 | 40.6 | – | 99.8 | – | – | – |
| Cc1ccc(S(=O)(=O)N[C@@H](Cc2ccccc2)C(=O)N/N=C/c2ccc3c(c2)OCO3)cc1 | 0.17 | > 588 | 7.9 | > 100 | 13.2 | 7.4 | 2.5 |
| COc1ccc(C(=O)N[C@@H](CO)C(=O)N/N=C/c2ccccc2)cc1 | 0.6 | 76 | 21.7 | 45.6 | – | – | – |
| COc1ccc(C(=O)N/N=C/c2ccccc2)cc1 | 31.1 | > 3.22 | – | > 100 | – | – | – |
| COc1ccc(C(=O)NCC(=O)N/N=C/c2ccccc2)cc1 | 2 | 31.9 | 43.5 | 63.8 | – | – | – |
| Cc1ccc(S(=O)(=O)NCC(=O)N/N=C/c2ccccc2)cc1 | 1.5 | 55.7 | 23.1 | 83.5 | – | – | – |
| O=C(N/N=C/c1ccccc1)[C@H](Cc1ccccc1)NS(=O)(=O)c1ccc(Br)cc1 | 15.3 | > 6.5 | – | > 100 | – | – | – |
| O=C(CNC(=O)c1ccc([N+](=O)[O-])cc1)N/N=C/c1ccccc1 | 1.03 | > 97.1 | – | > 100 | – | – | – |
| O=[N+]([O-])c1ccc(S(=O)(=O)N2CCC(c3ccccc3)=N2)cc1 | 0.52 | > 192 | – | > 100 | – | – | – |
| O=C(N[C@@H](CO)C(=O)N/N=C/c1ccccc1)c1ccc([N+](=O)[O-])cc1 | 2 | > 50 | – | > 100 | – | – | – |
| Cc1ccc(S(=O)(=O)N/N=C/c2ccccc2)cc1 | 0.36 | 88.1 | – | 31.7 | – | – | – |
